Source: PubChem BioAssay
FLuc stim CS: FLuc activators, initial screening, artefact control for FLuc-dependent activation tests, biochemical, ATPlite luminescence; Luciferin 4-monooxygenase (Photinus pyralis), P08659; ATPlite luciferase biochemical, 10 min; 0 = ATP-free wells, 1 = DMSO control; activation factor at 10 µM; 200,000 tested, under 10 active; AID 1027, 2008;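 active means luciferase activation factor, scaled between plate controls, of at least 2 with compound at 10 µM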
Target sequence (P08659 whole entry, looked up): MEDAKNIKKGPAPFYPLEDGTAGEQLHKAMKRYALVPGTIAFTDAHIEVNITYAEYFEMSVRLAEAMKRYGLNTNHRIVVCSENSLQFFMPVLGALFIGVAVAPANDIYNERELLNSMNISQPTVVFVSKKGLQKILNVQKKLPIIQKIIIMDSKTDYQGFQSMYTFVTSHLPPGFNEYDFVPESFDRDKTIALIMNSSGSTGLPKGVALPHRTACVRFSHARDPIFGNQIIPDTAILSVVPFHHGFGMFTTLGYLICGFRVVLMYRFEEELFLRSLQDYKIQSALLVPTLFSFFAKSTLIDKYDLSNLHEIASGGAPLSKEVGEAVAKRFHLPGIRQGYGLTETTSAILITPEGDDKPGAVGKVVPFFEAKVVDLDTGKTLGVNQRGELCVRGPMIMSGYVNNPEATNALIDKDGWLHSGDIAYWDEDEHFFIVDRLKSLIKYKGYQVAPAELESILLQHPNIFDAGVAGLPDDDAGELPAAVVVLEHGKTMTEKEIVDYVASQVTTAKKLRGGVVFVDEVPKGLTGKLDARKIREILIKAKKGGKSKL
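Material: Luciferase/luciferin reagent mix; Doses: test compounds dosed from 2 mM stocks in 100% DMSO; Schedule: 10 min incubation after luciferase reagent addition, room temperature; Measured by: luminescence from luciferase reaction; Read-out: luminescence gain marking luciferase activators.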
HSP90 inh: HSP90 inhibitors, primary screen, cell lysate, luminescence | Heat shock protein HSP 90 (rabbit reticulocyte lysate; luciferase refolding) | Rabbit reticulocyte lysate, luciferase refolding luminescence, 3 h | inhibition, % at 5.6 µM | 290,000 tested, 0.91% active | AID 1789, 2009;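 active means inhibition above the screen-wide mean plus 3 SD, computed separately per campaign, cut at about 16% in these data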;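 further: 0% = DMSO wells and 100% = 60 µM geldanamycin wells; inhibitors lower the luminescence because luciferase stays unfolded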
FLuc inh counter: firefly luciferase enzyme inhibitors, primary screen, artefact control for luciferase-based inhibitor screens, biochemical, luminescence, ATPLite; 10 min; inhibition, % at 10 µM; 200,000 tested, 1.5% active; AID 1006, 2008;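 active means inhibition above about 50% when tested at 10 µM, limit read from the data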
PPC-1+TRAIL kill: compounds killing PPC-1 cancer cells with TRAIL present, primary screen, TRAIL potentiator project, ATPLite luminescence, uHTS; 220,000 tested, 0.41% active; cell killing (% activity), % at 4 µM or 5 µM; PPC-1 cells + TRAIL, ATPLite viability luminescence;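 active means cell killing above 50% in the first pass at 4 µM, then a duplicate retest at 5 µM averaging 50% or more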;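 further: plate controls were cells with TRAIL plus DMSO for no effect and medium-only wells lacking cells for full effect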
C8 TRAIL sens: viability loss with TRAIL in NB7+C8 cells, primary screen, TRAIL sensitizer project, cell-based, ATPlite luminescence. inhibition (viability loss, TRAIL sensitization), % at 10 µM. 360,000 tested, 1% active;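 active means compounds causing at least 50% loss of cell viability in the single-dose screen, relative to plate controls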
* = called active by the depositor. Most compounds without a hit are left out; they make up all but 2% or so of the library.

`Cc1cc(C)n2nc(SCc3cccc(F)c3)nc2n1` gave HSP90 inh 0 and C8 TRAIL sens -15.
CCSc1nnc(NC(=O)c2ccc3c(c2)OCO3)s1 was read as FLuc stim CS 0.9, HSP90 inh 2, FLuc inh counter 12, PPC-1+TRAIL kill 12 and C8 TRAIL sens 14.
Screening C(=N\Nc1nc2ccccc2[nH]1)/c1c[nH]c2ccccc12 returned FLuc stim CS 0.7, HSP90 inh -4, FLuc inh counter 30, PPC-1+TRAIL kill -17 and C8 TRAIL sens -16.
Screening CCOC(=O)N1CCN(C(=O)c2ccc(Cn3c(=S)[nH]c4ccc(Br)cc4c3=O)cc2)CC1 returned HSP90 inh 0 and C8 TRAIL sens 53*.
Screening CCc1nc2ccccc2c(C(=O)OCC(=O)Nc2cccc(S(=O)(=O)N3CCOCC3)c2)c1C returned FLuc stim CS 1, HSP90 inh 0, FLuc inh counter -4, PPC-1+TRAIL kill -2 and C8 TRAIL sens 50*.
Screening COC(=O)c1ccc(C2c3[nH]c4ccccc4c3C[C@H]3C(=O)N(C)CC(=O)N23)cc1 (stereo partly drawn) returned HSP90 inh 8 and C8 TRAIL sens -7.
Screening COCc1nn2c(N)c(-c3ccccc3)cnc2c1-c1ccccc1 returned HSP90 inh -2 and C8 TRAIL sens 51*.
Screening COc1ccc(-c2cn3c(C)c(C(=O)Nc4cc(NC(C)=O)ccc4OC)sc3n2)cc1 returned FLuc stim CS 1, HSP90 inh 54*, FLuc inh counter -2, PPC-1+TRAIL kill 10 and C8 TRAIL sens -4.
`C#CC[N+](C)(C)CCCCCCCCCC` gave FLuc stim CS 1, HSP90 inh -1, FLuc inh counter -3, PPC-1+TRAIL kill 26 and C8 TRAIL sens 27.
Screening Cc1ccccc1-n1nnnc1Sc1nnnn1-c1ccccc1 returned FLuc stim CS 1.1, HSP90 inh 2, FLuc inh counter -6, PPC-1+TRAIL kill 9 and C8 TRAIL sens 55*.
Screening C#CCSc1nnc(CSc2nc3ccccc3s2)n1-c1ccccc1 returned FLuc stim CS 1, HSP90 inh 6, FLuc inh counter 1, PPC-1+TRAIL kill 14 and C8 TRAIL sens 86*.
For COc1ccc(OCC(=O)NCCNC(=O)c2cccnc2)cc1 the results were HSP90 inh 1 and C8 TRAIL sens -8.
For Cc1ccc2nc(-c3ccc(NC(=O)COC(=O)c4ccc([N+](=O)[O-])o4)cc3)sc2c1 the results were FLuc stim CS 0.5, HSP90 inh 2, FLuc inh counter 47, PPC-1+TRAIL kill 51* and C8 TRAIL sens 71*.
COC1=CC(=O)c2c(ccc3ncnc(N)c23)C1=O was read as C8 TRAIL sens 92*.
`COc1ccc(N2C(N)=NC(N)=NC2(C)C)cc1` gave FLuc stim CS 1, HSP90 inh 1, FLuc inh counter -1, PPC-1+TRAIL kill 9 and C8 TRAIL sens 82*.
Screening N#Cc1ccccc1NC(=O)C(=O)NCCCN1CCCC1=O returned C8 TRAIL sens -13.
For O=C(NCc1ccccc1)c1noc2c1CCCCC2 the results were FLuc stim CS 1, HSP90 inh 3, FLuc inh counter 5, PPC-1+TRAIL kill 19 and C8 TRAIL sens -1.
CCc1ccc(-c2cc3c(=O)n(CC(=O)NCCCN4CCC(Cc5ccccc5)CC4)nc(C)n3n2)cc1 was read as HSP90 inh 8 and C8 TRAIL sens 91*.
`O=C1CCCCC1C(O)c1ccc(Cl)cc1` (stereo not drawn) gave HSP90 inh -1 and PPC-1+TRAIL kill 3.
COc1ccc(Cc2c(C)nc(N)nc2Cl)cc1 was read as FLuc stim CS 1, HSP90 inh 0, FLuc inh counter -3, PPC-1+TRAIL kill 7 and C8 TRAIL sens -5.
`Cc1ccc2cc(CCNC(=O)c3ccc(S(=O)(=O)N4CCOCC4)cc3)c(=O)[nH]c2c1` gave HSP90 inh -2 and C8 TRAIL sens -5.
O=C(CCl)N(O)c1ccc(C=Cc2ccccc2)cc1 was read as C8 TRAIL sens 51*.
CCOc1ccccc1NC(=O)c1nc(S(=O)(=O)Cc2cccc(C)c2)ncc1Cl was read as HSP90 inh 11 and C8 TRAIL sens 93*.
`CCn1cnc2cc(NCc3nc4ccccc4n3C)ccc21` gave FLuc stim CS 0.5, HSP90 inh 13, FLuc inh counter 53*, PPC-1+TRAIL kill 5 and C8 TRAIL sens 38.
Screening Cc1ccc(-c2nc3sc(C(N)=O)c(N)c3c3c2CCCC3)cc1 returned FLuc stim CS 1, HSP90 inh 1, FLuc inh counter -3, PPC-1+TRAIL kill 55* and C8 TRAIL sens 15.
`O=C(C1=C[C@H](C2CC2)C[C@H](OCCCCO)O1)N1CCN(Cc2ccc3c(c2)OCO3)CC1` gave FLuc stim CS 1, HSP90 inh 17*, FLuc inh counter -2, PPC-1+TRAIL kill -3 and C8 TRAIL sens -4.
For CCC(C)(C)c1ccc2c(c1)C(=O)c1ccccc1C2=O the results were FLuc stim CS 0.5, HSP90 inh -4, FLuc inh counter 48, PPC-1+TRAIL kill 43 and C8 TRAIL sens 36.
Screening COc1ccc(/C=N/Nc2nccnc2Cl)cc1 returned FLuc stim CS 0.3, HSP90 inh 7, FLuc inh counter 70*, PPC-1+TRAIL kill 34 and C8 TRAIL sens 46.
For CCc1cc2c(=O)c(-c3ccc4c(c3)OCCO4)coc2cc1OS(C)(=O)=O the results were FLuc stim CS 0.5, HSP90 inh -5, FLuc inh counter 52*, PPC-1+TRAIL kill 11 and C8 TRAIL sens 37.
Screening CC(=O)c1ccc(Nc2ccc(-c3ccccc3F)nn2)cc1 returned FLuc stim CS 0.4, HSP90 inh 4, FLuc inh counter 58*, PPC-1+TRAIL kill 18 and C8 TRAIL sens 48.
Cc1ccccc1Nc1nnc(SCC(=O)NCc2ccco2)s1 was read as FLuc stim CS 1.1, HSP90 inh 4, FLuc inh counter -7, PPC-1+TRAIL kill 15 and C8 TRAIL sens -4.
O=C(Nc1cccc(-c2nc3ccccc3s2)c1)c1cccs1 was read as FLuc stim CS 1, HSP90 inh -7, FLuc inh counter 2, PPC-1+TRAIL kill 0 and C8 TRAIL sens 0.
CN(c1cccc(NC(=O)CN(c2ccc(F)cc2)S(C)(=O)=O)c1)S(C)(=O)=O was read as FLuc stim CS 1.1, HSP90 inh -2, FLuc inh counter -10, PPC-1+TRAIL kill 7 and C8 TRAIL sens -4.
CCCOc1ccc(C(=O)Nc2ccc(Cl)cn2)cc1 was read as FLuc stim CS 0.5, HSP90 inh 13, FLuc inh counter 53*, PPC-1+TRAIL kill 30 and C8 TRAIL sens 32.
COc1ccc2nc(NC(=O)c3cc(C)oc3C)sc2c1 was read as FLuc stim CS 0.5, HSP90 inh 2, FLuc inh counter 49, PPC-1+TRAIL kill 29 and C8 TRAIL sens 40.
For Cc1ccsc1/C=N/Nc1nc2ccccc2[nH]1 the results were FLuc stim CS 0.3, HSP90 inh 6, FLuc inh counter 74*, PPC-1+TRAIL kill 1 and C8 TRAIL sens 7.
For Cc1nc2cc(-c3ccccc3)[nH]n2c(=O)c1C the results were HSP90 inh 6 and C8 TRAIL sens 10.
Screening COc1ccc(N2CC(C(=O)N(C)CC(=O)Nc3ccc(Cl)c(C(F)(F)F)c3)CC2=O)c(OC)c1 (stereo not drawn) returned C8 TRAIL sens 39.
Screening COc1ccc(O)c(/C=N/NC(=S)Nc2cccnc2)c1 returned FLuc stim CS 0.6, HSP90 inh -1, FLuc inh counter 36, PPC-1+TRAIL kill 48 and C8 TRAIL sens 65*.
